How the values were obtained:
[1] = target: Human immunodeficiency virus type 1 reverse transcriptase (Human immunodeficiency virus 1) (UniProt Q72547); assay: Compound ability to inhibit the production of HIV reverse transcriptase (RT) in culture supernatant of CEM-CL13 on at 7 days at a concentration 5 uM; format: functional
In short: (§1)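 CEM-C113 cells in RPMI 1640 with 5% heat-inactivated FCS and polybrene (2 µg/mL) were plated at 1×10^5 cells/mL with compound in PBS, in triplicate, and infected with HIV-1 LAV-Bru. From day 7, every 3–4 days, fresh medium with or without drug was added and 50 µL supernatant was taken for RT microassay. The RT microassay used poly(rA)-oligo(dT) and (methyl-³H)dTTP for 1 h at 37 °C, with TCA precipitation, read as cpm/50 µL.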

[2] = target: Human immunodeficiency virus type 1 reverse transcriptase (Human immunodeficiency virus 1) (UniProt Q72547); assay: Percent inhibition measured as the production of HIV reverse transcriptase (RT) in culture supernatant of monocytic U937 on at 14 days at a concentration 5 uM; format: functional
In short: (§2)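 U937 cells in RPMI 1640 with 5% heat-inactivated FCS, penicillin, streptomycin and polybrene (2 μg/mL), 37 °C, 5% CO2. Infected with HIV-1 LAV-Bru; compounds diluted in PBS. 50 μL supernatant aliquots were assayed for RT: 1 h, 37 °C, pH 7.8, Mg2+, poly(rA)-oligo(dT), [3H]dTTP, TCA-pyrophosphate stop, filter counting. % inhibition = 100 − 100 × (treated cpm / virus-control cpm).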

[3] = target: Human immunodeficiency virus type 1 reverse transcriptase (Human immunodeficiency virus 1) (UniProt Q72547); assay: Compound ability to inhibit the production of HIV reverse transcriptase (RT) in culture supernatant of CEM-CL13 on at 22 days at a concentration 5 uM; format: functional; in short: as §1
[4] = target: Human immunodeficiency virus type 1 reverse transcriptase (Human immunodeficiency virus 1) (UniProt Q72547); assay: Percent inhibition measured as the production of HIV reverse transcriptase (RT) in culture supernatant of monocytic U937 on at 7 days at a concentration 5 uM; format: functional; in short: as §2
[5] = target: Human immunodeficiency virus type 1 reverse transcriptase (Human immunodeficiency virus 1) (UniProt Q72547); settings: at 25 µM
[6] = target: Human immunodeficiency virus type 1 reverse transcriptase (Human immunodeficiency virus 1) (UniProt Q72547); settings: at 25 µM; remark: listed apart in the source
[7] = target: Human immunodeficiency virus type 1 reverse transcriptase (Human immunodeficiency virus 1) (UniProt Q72547); assay: Compound ability to inhibit the production of HIV reverse transcriptase (RT) in culture supernatant of monocytic U937 on at 14 days at a concentration 5 uM; format: functional
In short: (§3)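 HIV-1-infected monocytic U937 cultures were kept up to 14 days with compound. Supernatant RT activity was measured as for CEM-C113, as [³H] cpm/50 µL. % inhibition = 100 − 100 × (cpm of treated samples / cpm of control virus).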

[8] = target: Human immunodeficiency virus type 1 reverse transcriptase (Human immunodeficiency virus 1) (UniProt Q72547); assay: Compounds were evaluated for anti-RT activity by MTT dose and %protection was reported at 7 days of culture
In short: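 HIV-1 was preincubated with compound at 25 µM for 60 min at 37 °C, pelleted, and added to CEM-C113 cells (1×10^5 cells/mL) for 60 min at 37 °C. Medium was then replaced without compound. At days 7 and 9, viability was read by MTT assay on 100 µL of cell suspension.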

[9] = target: Human immunodeficiency virus type 1 reverse transcriptase (Human immunodeficiency virus 1) (UniProt Q72547); assay: Percent inhibition measured as the production of HIV reverse transcriptase (RT) in culture supernatant of monocytic U937 on at 7 days at a concentration 0.2 uM; format: functional; in short: as §2
[10] = target: Human immunodeficiency virus type 1 reverse transcriptase (Human immunodeficiency virus 1) (UniProt Q72547); assay: Percent inhibition measured as the production of HIV reverse transcriptase (RT) in culture supernatant of monocytic U937 on at 14 days at a concentration 0.2 uM; format: functional; in short: as §2
[11] = target: Human immunodeficiency virus type 1 reverse transcriptase (Human immunodeficiency virus 1) (UniProt Q72547); assay: Compound ability to inhibit the production of HIV reverse transcriptase (RT) in culture supernatant of CEM-CL13 on at 22 days at a concentration 1 uM; format: functional; in short: as §1
[12] = target: Human immunodeficiency virus type 1 reverse transcriptase (Human immunodeficiency virus 1) (UniProt Q72547); assay: Percent inhibition measured as the production of HIV reverse transcriptase (RT) in culture supernatant of monocytic U937 on at 11 days at a concentration 0.2 uM; format: functional; in short: as §3
[13] = target: Human immunodeficiency virus type 1 reverse transcriptase (Human immunodeficiency virus 1) (UniProt Q72547); assay: Compound ability to inhibit the production of HIV reverse transcriptase (RT) in culture supernatant of monocytic U937 on at 14 days at a concentration 0.2 uM; format: functional; in short: as §3

Compound | Activity (c.p.m. 50ul-1) [1] | inhibition [2] [%] | Activity (c.p.m. 50ul-1) [3] | inhibition [4] [%] | inhibition [5] [%] | inhibition [6] [%] | Activity (c.p.m. 50ul-1) [7] | Protection [8] [%] | inhibition [9] [%] | inhibition [10] [%] | Activity (c.p.m. 50ul-1) [11] | inhibition [12] [%] | Activity (c.p.m. 50ul-1) [13]
Cc1cn([C@H]2C[C@H](N=[N+]=[N-])[C@@H](COP(=O)(O)OCCO[C@H]3O[C@H](CO)[C@@H](O)[C@H](O)[C@@H]3O)O2)c(=O)[nH]c1=O | 1670 | 0 | 5500 | 20 | 41 | 77 | 23000 | – | – | – | – | – | –
Cc1cn([C@H]2C[C@H](N=[N+]=[N-])[C@@H](COP(=O)(O)OC[C@H]3OC(O)[C@@H](O)[C@@H](O)[C@@H]3O)O2)c(=O)[nH]c1=O (some centres undefined) | 1500 | 0 | 12000 | 46 | 0 | 86 | 24000 | – | – | – | – | – | –
Cc1cn([C@H]2C[C@H](N=[N+]=[N-])[C@@H](COP(=O)(O)OC[C@H]3OC(O)[C@H](O)[C@@H](O)[C@@H]3O)O2)c(=O)[nH]c1=O (some centres undefined) | 1100 | 0 | 1500 | 43 | 0 | 73 | 31400 | 36 | – | – | – | – | –
Cc1cn([C@H]2C[C@H](N=[N+]=[N-])[C@@H](CO)O2)c(=O)[nH]c1=O [ZIDOVUDINE] | 900 | 0 | 500 | 86 | 0 | 96 | 33000 | – | 91 | 0 | 1700 | 0 | 60000
CCCCCCCCCCCCCCCCOP(=O)(OC[C@H]1OC(O)[C@H](O)[C@@H](O)[C@@H]1O)OC[C@H]1OC(n2cc(C)c(=O)[nH]c2=O)C[C@@H]1N=[N+]=[N-] (some centres undefined) | – | – | – | – | – | – | – | – | 0 | 14 | 33000 | 0 | 16000
CCCCCCCCCCCCCCCCOP(=O)(OCCO[C@H]1O[C@H](CO)[C@@H](O)[C@H](O)[C@@H]1O)OCC1OC(n2cc(C)c(=O)[nH]c2=O)CC1N=[N+]=[N-] (some centres undefined) | – | – | – | – | – | – | – | – | 0 | 0 | 48000 | 9 | 30000
CCCCCCCCCCCCCCCCOP(=O)(OC[C@H]1OC(O)[C@@H](O)[C@@H](O)[C@@H]1O)OC[C@H]1OC(n2cc(C)c(=O)[nH]c2=O)C[C@@H]1N=[N+]=[N-] (some centres undefined) | – | – | – | – | – | – | – | – | 0 | 0 | 3900 | 0 | 27000
